According to ChEMBL document CHEMBL1128511, “4-Aza-3-oxo-5 alpha-androst-1-ene-17 beta-N-aryl-carboxamides as dual inhibitors of human type 1 and type 2 steroid 5 alpha-reductases. Dramatic effect of N-aryl substituents on type 1 and type 2 5 alpha-reductase inhibitory potency” (J Med Chem, 1995):

Legend:
[1] = biological target: T1, 3-oxo-5-alpha-steroid 4-dehydrogenase 2 (Homo sapiens, UniProt P31213); assay: Inhibition of recombinant human Steroid 5-alpha-reductase type 2
T1 sequence (P31213 whole entry): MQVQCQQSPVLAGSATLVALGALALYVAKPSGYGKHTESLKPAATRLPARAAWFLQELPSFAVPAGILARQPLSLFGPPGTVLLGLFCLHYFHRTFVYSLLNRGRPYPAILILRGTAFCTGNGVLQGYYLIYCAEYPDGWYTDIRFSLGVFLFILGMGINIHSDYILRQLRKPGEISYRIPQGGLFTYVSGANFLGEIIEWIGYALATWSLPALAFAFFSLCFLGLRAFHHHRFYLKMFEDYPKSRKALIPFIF
Procedure, shortened: (§1)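 Baculovirus-expressed recombinant human type 1 or type 2 5α-reductase; cofactor and inhibitor preincubated with the enzyme before testosterone is added. Fixed-time assay following conversion of testosterone to DHT with and without inhibitor. The IC50 is the nM concentration giving 50% inhibition of DHT formation.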

[2] = biological target: T2, 3-oxo-5-alpha-steroid 4-dehydrogenase 1 (Homo sapiens, UniProt P18405); assay: Inhibition of recombinant human Steroid 5-alpha-reductase type I; procedure, shortened: as §1
T2 sequence (P18405 whole entry): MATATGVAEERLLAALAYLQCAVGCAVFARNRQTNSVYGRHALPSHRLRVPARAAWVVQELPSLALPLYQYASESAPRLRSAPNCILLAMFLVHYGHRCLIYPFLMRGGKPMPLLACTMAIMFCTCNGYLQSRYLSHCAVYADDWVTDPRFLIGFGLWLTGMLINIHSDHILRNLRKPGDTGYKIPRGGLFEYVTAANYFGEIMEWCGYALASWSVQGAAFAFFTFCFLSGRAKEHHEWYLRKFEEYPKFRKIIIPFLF

[3] = Kinetic Parameter Ki for Inhibition of Type 1 5-alpha-reductase
[4] = Kinetic Parameter k3/k1 for Inhibition of Type-2 5-alpha-reductase
Procedure, shortened: (§2)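 Baculovirus-expressed recombinant human type 1 or type 2 5α-reductase; conversion of testosterone to DHT followed over time with and without inhibitor under standard conditions. Second-order rate constants obtained by fitting progress data to the integrated first-order rate equation for time-dependent inhibition.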

[5] = Kinetic Parameter Ki for Inhibition of Type-2 5-alpha-reductase
[6] = Kinetic Parameter k3/k1 for Inhibition of Type 1 5-alpha-reductase; procedure, shortened: as §2

Row | Compound | IC50 [1] | IC50 [2] | Ki [3] | k3/k1 [4] | Ki [5] | k3/ki [6] | k3/ki [4]
1 | Cc1ccccc1NC(=O)C1CCC2C3CCC4NC(=O)C=C[C@]4(C)C3CC[C@]12C (stereo not given in full) | < 0.1 nM | 30.3 nM |  |  |  |  | 
2 | C[C@]12C=CC(=O)NC1CCC1C2CC[C@]2(C)C(C(=O)Nc3cccc4ccccc34)CCC12 (stereo not given in full) | 0.2 nM | 8.1 nM | 70 nM | 2100000 M⁻¹ s⁻¹ | 0.5 nM |  | 
3 | C[C@]12C=CC(=O)NC1CCC1C2CC[C@]2(C)C(C(=O)Nc3ccc4ccccc4c3)CCC12 (stereo not given in full) | 0.2 nM | 17.2 nM |  |  |  |  | 
4 | C[C@]12C=CC(=O)NC1CCC1C2CC[C@]2(C)C(C(=O)Nc3ccccc3Cl)CCC12 (stereo not given in full) | < 0.1 nM | 14.5 nM |  |  |  |  | 
5 | Cc1cccc(NC(=O)C2CCC3C4CCC5NC(=O)C=C[C@]5(C)C4CC[C@]23C)c1 (stereo not given in full) | 0.3 nM | 24.6 nM |  |  |  |  | 
6 | Cc1cccc(C)c1NC(=O)C1CCC2C3CCC4NC(=O)C=C[C@]4(C)C3CC[C@]12C (stereo not given in full) | < 1 nM | 14 nM |  |  |  |  | 
7 | COc1ccccc1NC(=O)C1CCC2C3CCC4NC(=O)C=C[C@]4(C)C3CC[C@]12C (stereo not given in full) | < 1 nM | 11 nM |  |  |  |  | 
8 | C[C@]12C=CC(=O)NC1CCC1C2CC[C@]2(C)C(C(=O)Nc3cc(C(F)(F)F)ccc3C(F)(F)F)CCC12 (stereo not given in full) | < 0.1 nM | 5.8 nM | 2.4 nM |  | 0.5 nM | 270000 M⁻¹ s⁻¹ | 7000000 M⁻¹ s⁻¹
9 | C[C@]12C=CC(=O)NC1CCC1C2CC[C@]2(C)C(C(=O)Nc3ccccc3N)CCC12 (stereo not given in full) | < 1 nM | 130 nM |  |  |  |  | 
10 | C[C@]12C=CC(=O)NC1CCC1C2CC[C@]2(C)C(C(=O)Nc3cccc(Cl)c3)CCC12 (stereo not given in full) | 0.1 nM | 18.2 nM |  |  |  |  | 
11 | COc1cccc(NC(=O)C2CCC3C4CCC5NC(=O)C=C[C@]5(C)C4CC[C@]23C)c1 (stereo not given in full) | < 1 nM | 19 nM |  |  |  |  | 
12 | C[C@]12C=CC(=O)NC1CCC1C2CC[C@]2(C)C(C(=O)Nc3cccc(N)c3)CCC12 (stereo not given in full) | < 1 nM | 94 nM |  |  |  |  | 
13 | C[C@]12C=CC(=O)NC1CCC1C2CC[C@]2(C)C(C(=O)Nc3ccc(-c4ccccc4)cc3)CCC12 (stereo not given in full) | 2.2 nM | 34.9 nM |  |  |  |  | 
14 | C[C@]12C=CC(=O)NC1CCC1C2CC[C@]2(C)C(C(=O)Nc3ccc(Cl)cc3)CCC12 (stereo not given in full) | 0.2 nM | 6.8 nM |  |  |  |  | 
15 | C[C@]12C=CC(=O)NC1CCC1C2CC[C@]2(C)C(C(=O)Nc3ccccc3O)CCC12 (stereo not given in full) | < 1 nM | 12.9 nM |  |  |  |  | 
16 | C[C@]12C=CC(=O)NC1CCC1C2CC[C@]2(C)C(C(=O)Nc3cccc(O)c3)CCC12 (stereo not given in full) | < 1 nM | 52 nM |  |  |  |  | 
17 | C[C@]12C=CC(=O)NC1CCC1C2CC[C@]2(C)C(C(=O)Nc3ccc(C(=O)c4ccccc4)cc3)CCC12 (stereo not given in full) | 1.6 nM | 19 nM |  |  |  |  | 
18 | C[C@]12C=CC(=O)NC1CCC1C2CC[C@]2(C)C(C(=O)Nc3ccccc3C(F)(F)F)CCC12 (stereo not given in full) | < 0.1 nM | 5.6 nM | 12 nM |  | 1.3 nM | 35000 M⁻¹ s⁻¹ | 9700000 M⁻¹ s⁻¹
19 | C[C@]12C=CC(=O)NC1CCC1C2CC[C@]2(C)C(C(=O)Nc3cccc(Br)c3)CCC12 (stereo not given in full) | 0.2 nM | 20.5 nM |  |  |  |  | 

Row | Compound | IC50 [1] | IC50 [2] | Ki [3] | k3/k1 [4] | Ki [5] | k3/ki [6] | k3/ki [4]
20 | C[C@]12C=CC(=O)NC1CCC1C2CC[C@]2(C)C(C(=O)Nc3ccccc3-c3ccccc3)CCC12 (stereo not given in full) | < 0.1 nM | 38.3 nM |  |  |  |  | 
21 | CN(C(=O)C1CCC2C3CCC4NC(=O)C=C[C@]4(C)C3CC[C@]12C)c1ccccc1 (stereo not given in full) | 24.6 nM | 350 nM |  |  |  |  | 
22 | C[C@]12C=CC(=O)NC1CCC1C2CC[C@]2(C)C(C(=O)Nc3ccccc3F)CCC12 (stereo not given in full) | < 0.1 nM | 7.9 nM |  |  |  |  | 
23 | C[C@]12C=CC(=O)NC1CCC1C2CC[C@]2(C)C(C(=O)N(c3ccccc3)c3ccccc3)CCC12 (stereo not given in full) | 25.2 nM | > 1000 nM |  |  |  |  | 
24 | C[C@]12C=CC(=O)NC1CCC1C2CC[C@]2(C)C(C(=O)Nc3ccc(F)cc3)CCC12 (stereo not given in full) | 0.2 nM | 22.5 nM |  |  |  |  | 
25 | CCN(C(=O)C1CCC2C3CCC4NC(=O)C=C[C@]4(C)C3CC[C@]12C)c1ccccc1 (stereo not given in full) | 7.9 nM | 614 nM |  |  |  |  | 
26 | Cc1ccc(NC(=O)C2CCC3C4CCC5NC(=O)C=C[C@]5(C)C4CC[C@]23C)cc1 (stereo not given in full) | 0.1 nM | 17.2 nM |  |  |  |  | 
27 | C[C@]12C=CC(=O)NC1CCC1C2CC[C@]2(C)C(C(=O)Nc3cccc(-c4ccccc4)c3)CCC12 (stereo not given in full) | < 0.1 nM | 14 nM | 24 nM |  | 1.4 nM | 51000 M⁻¹ s⁻¹ | 5000000 M⁻¹ s⁻¹
28 | C[C@]12C=CC(=O)NC1CCC1C2CC[C@]2(C)C(C(=O)Nc3cccc(C(=O)c4ccccc4)c3)CCC12 (stereo not given in full) | < 1 nM | 12 nM |  |  |  |  | 
29 | C[C@]12C=CC(=O)NC1CCC1C2CC[C@]2(C)C(C(=O)Nc3ccc(C(F)(F)F)cc3)CCC12 (stereo not given in full) | 0.4 nM | 20.9 nM |  |  |  |  | 
30 | C[C@]12C=CC(=O)NC1CCC1C2CC[C@]2(C)C(C(=O)Nc3cccc(F)c3)CCC12 (stereo not given in full) | 0.2 nM | 23 nM |  |  |  |  | 
31 | C[C@]12C=CC(=O)NC1CCC1C2CC[C@]2(C)C(C(=O)Nc3ccccc3)CCC12 (stereo not given in full) | 0.2 nM | 20 nM | 230 nM |  | 1.7 nM | 3900 M⁻¹ s⁻¹ | 1700000 M⁻¹ s⁻¹
32 | C[C@]12C=CC(=O)NC1CCC1C2CC[C@]2(C)C(C(=O)Nc3ccc(O)cc3)CCC12 (stereo not given in full) | < 1 nM | 74 nM |  |  |  |  | 
33 | C[C@]12C=CC(=O)NC1CCC1C2CC[C@]2(C)C(C(=O)Nc3ccccc3C(=O)c3ccccc3)CCC12 (stereo not given in full) | < 1 nM | 28.7 nM |  |  |  |  | 
34 | C[C@]12C=CC(=O)NC1CCC1C2CC[C@]2(C)C(C(=O)N3CCCCc4ccccc43)CCC12 (stereo not given in full) | 10.2 nM | 595 nM |  |  |  |  | 
35 | C[C@]12C=CC(=O)NC1CCC1C2CC[C@]2(C)C(C(=O)N3CCCc4ccccc43)CCC12 (stereo not given in full) | 1.4 nM | 154 nM |  |  |  |  | 
36 | COc1ccc(NC(=O)C2CCC3C4CCC5NC(=O)C=C[C@]5(C)C4CC[C@]23C)cc1 (stereo not given in full) | < 1 nM | 26 nM |  |  |  |  | 
37 | C[C@]12C=CC(=O)NC1CCC1C2CC[C@]2(C)C(C(=O)Nc3cccc(C(F)(F)F)c3)CCC12 (stereo not given in full) | 0.1 nM | 12.5 nM |  |  |  |  | 
38 | C[C@]12C=CC(=O)NC1CCC1C2CC[C@]2(C)C(C(=O)Nc3ccc(N)cc3)CCC12 (stereo not given in full) | < 1 nM | 120 nM |  |  |  |  | 
